# Laboratory results: ChEMBL document CHEMBL1921792, “Synthesis and anticonvulsant activity of trans- and cis-2-(2,6-dimethylphenoxy)-N-(2- or 4-hydroxycyclohexyl)acetamides and their amine analogs” (Bioorg Med Chem, 2011)
# The source made the active and inactive calls. The rule behind the calls is not given here.
# Assays:
# [1] = test system: Mus musculus; test: Anticonvulsant activity in mouse assessed as protection against maximal electric shock-induced seizures at 100 mg/kg, ip after 4 hrs; type: functional, organism-based; set-up: dose 100 mg/kg
# Procedure, shortened: (§1)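 Phase I maximal electroshock screen in mice. Compound given ip as a suspension in 0.5% methylcellulose at 30, 100 or 300 mg/kg, tested at 30 min and 4 h. Small groups (1–8); result is number protected/number tested.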
# [2] = test system: Mus musculus; test: Anticonvulsant activity in mouse assessed as protection against maximal electric shock-induced seizures at 30 mg/kg, ip after 0.5 hrs; type: functional, organism-based; set-up: dose 30 mg/kg; procedure, shortened: as §1
# [3] = test system: Mus musculus; test: Anticonvulsant activity in mouse assessed as protection against maximal electric shock-induced seizures at 30 mg/kg, ip after 4 hrs; type: functional, organism-based; set-up: dose 30 mg/kg; procedure, shortened: as §1
# [4] = test system: Mus musculus; test: Anticonvulsant activity in mouse assessed as protection against maximal electric shock-induced seizures at 300 mg/kg, ip after 0.5 hrs; type: functional, organism-based; set-up: dose 300 mg/kg; procedure, shortened: as §1
# [5] = test system: Mus musculus; test: Anticonvulsant activity in mouse assessed as protection against maximal electric shock-induced seizures at 300 mg/kg, ip after 4 hrs; type: functional, organism-based; set-up: dose 300 mg/kg; procedure, shortened: as §1
# [6] = test system: Mus musculus; test: Anticonvulsant activity against subcutaneous pentylenetetrazole-induced seizures in mouse at 30 mg/kg, ip after 0.5 hrs; type: functional, organism-based; set-up: dose 30 mg/kg
# Procedure, shortened: (§2)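 Phase I screen in mice. Compound given ip as a suspension in 0.5% methylcellulose, read at 30 min and 4 h. Pentylenetetrazole 85 mg/kg in 0.9% NaCl was injected sc into the posterior midline and animals watched ≥30 min. Protection meant no clonic spasm lasting ≥5 s. Groups of 1–8 animals; result is protected/tested.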
# [7] = test system: Mus musculus; test: Anticonvulsant activity against subcutaneous pentylenetetrazole-induced seizures in mouse at 30 mg/kg, ip after 4 hrs; type: functional, organism-based; set-up: dose 30 mg/kg; procedure, shortened: as §2
# [8] = test system: Mus musculus; test: Anticonvulsant activity against subcutaneous pentylenetetrazole-induced seizures in mouse at 100 mg/kg, ip after 4 hrs; type: functional, organism-based; set-up: dose 100 mg/kg; procedure, shortened: as §2
# [9] = test system: Mus musculus; test: Anticonvulsant activity against subcutaneous pentylenetetrazole-induced seizures in mouse at 300 mg/kg, ip after 0.5 hrs; type: functional, organism-based; set-up: dose 300 mg/kg; procedure, shortened: as §2
# [10] = test system: Mus musculus; test: Anticonvulsant activity against subcutaneous pentylenetetrazole-induced seizures in mouse at 300 mg/kg, ip after 4 hrs; type: functional, organism-based; set-up: dose 300 mg/kg; procedure, shortened: as §2
# [11] = test system: Mus musculus; test: Neurotoxicity in mouse assessed as inability to maintain equilibrium on rotarod at 30 mg/kg, ip after 0.5 hrs by rotarod test; type: toxicity, organism-based; set-up: dose 30 mg/kg, route intraperitoneal; details: in vivo
# Procedure, shortened: (§3)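 Drug given ip to mice as a suspension in 0.5% methylcellulose. At the stated time after dosing, each mouse was placed on a 1 inch knurled rod turning at 6 rpm. Neurotoxicity = inability to stay balanced at least 1 min in each of three trials. Scored as animals toxic/animals tested in small groups.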
# [12] = test system: Mus musculus; test: Neurotoxicity in mouse assessed as inability to maintain equilibrium on rotarod at 100 mg/kg, ip after 0.5 hrs by rotarod test; type: toxicity, organism-based; set-up: dose 100 mg/kg, route intraperitoneal; details: in vivo; procedure, shortened: as §3
# [13] = test system: Mus musculus; test: Neurotoxicity in mouse assessed as inability to maintain equilibrium on rotarod at 300 mg/kg, ip after 0.5 hrs by rotarod test; type: toxicity, organism-based; set-up: dose 300 mg/kg, route intraperitoneal; details: in vivo; procedure, shortened: as §3
# [14] = test system: Mus musculus; test: Neurotoxicity in mouse assessed as inability to maintain equilibrium on rotarod at 30 mg/kg, ip after 4 hrs by rotarod test; type: toxicity, organism-based; set-up: dose 30 mg/kg, route intraperitoneal; details: in vivo; procedure, shortened: as §3
# [15] = test system: Mus musculus; test: Neurotoxicity in mouse assessed as inability to maintain equilibrium on rotarod at 100 mg/kg, ip after 4 hrs by rotarod test; type: toxicity, organism-based; set-up: dose 100 mg/kg, route intraperitoneal; details: in vivo; procedure, shortened: as §3
# [16] = test system: Mus musculus; test: Neurotoxicity in mouse assessed as inability to maintain equilibrium on rotarod at 300 mg/kg, ip after 4 hrs by rotarod test; type: toxicity, organism-based; set-up: dose 300 mg/kg, route intraperitoneal; details: in vivo; procedure, shortened: as §3
# [17] = Neurotoxicity in ip dosed mouse assessed as inability to maintain equilibrium on rotarod by rotarod test; type: toxicity, organism-based; details: in vivo
# Procedure, shortened: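 Mice dosed ip with a suspension in 0.5% methylcellulose, then placed on a 1 inch knurled plastic rod rotating at 6 rpm. Toxicity = failure to keep equilibrium for at least 1 min in each of three trials.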
# [18] = test system: Mus musculus; test: Anticonvulsant activity in ip dosed mouse assessed as protection against maximal electric shock-induced seizures; type: functional; details: Mus musculus, ip; read-out: ED50
# [19] = species: Mus musculus; test: Protective index, ratio of TD50 for neurotoxicity in mouse to ED50 for inhibition of maximal electroshock-induced seizures in mouse; type: functional
# [20] = test system: Rattus norvegicus; test: Neurotoxicity in rat assessed as neurological deficit at 30 mg/kg, po after 0.25 hrs […]; type: toxicity, organism-based; set-up: dose 30 mg/kg, route oral; details: in vivo
# Procedure, shortened: (§4)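 Rats given the compound, suspended in 0.5% methylcellulose, by the stated route and dose. Neurological deficit was recorded at the listed times as ataxia and loss of placing response and muscle tone. Reported as number of rats showing toxicity/number tested.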
# [21] = test system: Rattus norvegicus; test: Neurotoxicity in rat assessed as neurological deficit at 30 mg/kg, po after 0.5 hrs […]; type: toxicity, organism-based; set-up: dose 30 mg/kg, route oral; details: in vivo; procedure, shortened: as §4
# [22] = test system: Rattus norvegicus; test: Neurotoxicity in rat assessed as neurological deficit at 30 mg/kg, po after 1 hr […]; type: toxicity, organism-based; set-up: dose 30 mg/kg, route oral; details: in vivo; procedure, shortened: as §4
# [23] = test system: Rattus norvegicus; test: Neurotoxicity in rat assessed as neurological deficit at 30 mg/kg, po after 2 hrs […]; type: toxicity, organism-based; set-up: dose 30 mg/kg, route oral; details: in vivo; procedure, shortened: as §4
# [24] = test system: Rattus norvegicus; test: Neurotoxicity in rat assessed as neurological deficit at 30 mg/kg, po after 4 hrs by rotarod test; type: toxicity, organism-based; set-up: dose 30 mg/kg, route oral; details: in vivo; procedure, shortened: as §4
# [25] = test system: Mus musculus; test: Anticonvulsant activity in mouse assessed as protection against maximal electric shock-induced seizures at 90 mg/kg, ip after 0.25 hrs; type: functional, organism-based; set-up: dose 90 mg/kg
# Procedure, shortened: (§5)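 Time-to-peak-effect assay: MES protection read at 0.25–4 h after dosing. Mice ip (60–130 mg/kg), rats po (15 or 30 mg/kg) or ip (30 mg/kg). Groups of 4–8; result is protected/tested.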
# [26] = test system: Mus musculus; test: Anticonvulsant activity in mouse assessed as protection against maximal electric shock-induced seizures at 90 mg/kg, ip after 0.5 hrs; type: functional, organism-based; set-up: dose 90 mg/kg; procedure, shortened: as §5
# [27] = test system: Mus musculus; test: Anticonvulsant activity in mouse assessed as protection against maximal electric shock-induced seizures at 90 mg/kg, ip after 1 hr; type: functional, organism-based; set-up: dose 90 mg/kg; procedure, shortened: as §5
# [28] = test system: Mus musculus; test: Anticonvulsant activity in mouse assessed as protection against maximal electric shock-induced seizures at 90 mg/kg, ip after 4 hrs; type: functional, organism-based; set-up: dose 90 mg/kg; procedure, shortened: as §5
# [29] = test system: Mus musculus; test: Neurotoxicity in mouse assessed as inability to maintain equilibrium on rotarod at 90 mg/kg, ip after 24 hrs using rotarod test; type: toxicity, organism-based; set-up: dose 90 mg/kg, route intraperitoneal; details: in vivo; procedure, shortened: as §3
# [30] = test system: Mus musculus; test: Anticonvulsant activity in mouse assessed as protection against maximal electric shock-induced seizures at 70 mg/kg, ip after 0.5 hrs; type: functional, organism-based; set-up: dose 70 mg/kg; procedure, shortened: as §5
# [31] = test system: Mus musculus; test: Anticonvulsant activity in mouse assessed as protection against maximal electric shock-induced seizures at 70 mg/kg, ip after 1 hr; type: functional, organism-based; set-up: dose 70 mg/kg; procedure, shortened: as §5
# [32] = test system: Mus musculus; test: Anticonvulsant activity in mouse assessed as protection against maximal electric shock-induced seizures at 70 mg/kg, ip after 2 hrs; type: functional, organism-based; set-up: dose 70 mg/kg; procedure, shortened: as §5
# [33] = test system: Mus musculus; test: Anticonvulsant activity in mouse assessed as protection against maximal electric shock-induced seizures at 60 mg/kg, ip after 0.25 hrs; type: functional, organism-based; set-up: dose 60 mg/kg; procedure, shortened: as §5
# [34] = test system: Mus musculus; test: Anticonvulsant activity in ip dosed mouse assessed as time to show peak effect of protection against maximal electric shock-induced seizures; type: functional; procedure, shortened: as §5
compound,measurement,setting,value
Cc1cccc(C)c1OCC(=O)N[C@H]1CCCC[C@@H]1O.O=C(O)C(O)C(O)C(=O)O,Activity,[1],inactive
same,Activity,[2],inactive
same,Activity,[3],inactive
same,Activity,[4],Active
same,Activity,[5],inactive
same,Activity,[6],inactive
same,Activity,[7],inactive
same,Activity,[8],inactive
same,Activity,[9],inactive
same,Activity,[10],inactive
same,Activity,[11],Non-toxic
same,Activity,[12],Non-toxic
same,Activity,[13],Non-toxic
same,Activity,[14],Non-toxic
same,Activity,[15],Non-toxic
same,Activity,[16],Non-toxic
same,TD50,[17],68.7 mg/kg
same,ED50,[18],35.5 mg/kg
same,Ratio TD50/ED50,[19],1.937
same,Activity,[20],Non-toxic
same,Activity,[21],Non-toxic
same,Activity,[22],Non-toxic
same,Activity,[23],Non-toxic
same,Activity,[24],Non-toxic
same,Activity,[25],Active
same,Activity,[26],Active
same,Activity,[27],inactive
same,Activity,[28],inactive
same,Activity,[29],Non-toxic
same,Activity,[30],inactive
same,Activity,[31],inactive
same,Activity,[32],inactive
same,Activity,[33],Active
same,Time,[34],0.25 h
